Data as given in publication PMC13252795 (International journal for parasitology, 2017).

Columns and labels:
[1] = biological target: recombinant BbCDPK1 (rBbCDPK1) (Besnoitia besnoiti, UniProt A0A290U7L2); test: BbCDPK1 enzymatic activity inhibition, Kinase-Glo luciferase assay; assay type: biochemical
[2] = test system: B. besnoiti tachyzoites (Bb-Spain1) in HFF cells; test: Transmission electron microscopy of B. besnoiti-infected HFF treated with BKIs; assay type: cell-based, Besnoitia besnoiti; conditions: 5 μM, HFF cells, 4, 6 and 8 days; listed as BKI-1294
[3] = cattle; ref Huang et al., 2015; Schaefer et al., 2016; Hulverson et al., 2017; cited from earlier work
[4] = test system: B. besnoiti tachyzoites (Bb-Spain1) in Marc-145 cells; test: Short term dose-response assays, EC50 and EC99 determination by qPCR; assay type: cell-based, Besnoitia besnoiti
[5] = test system: Marc-145 cells; test: Mammalian cell toxicity, XTT cell viability assay; assay type: cell-based; conditions: uninfected Marc-145 cells, 5 μM, 72 h
Summary of the method: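 Exponential-phase Marc-145 cells were seeded at 2 × 10^5 cells/mL together with test compound dissolved in DMSO, in quadruplicate, and grown 72 h at 37 °C in humidified 5% CO2. XTT reagent was then added for 4 h, and […]. Percent growth inhibition was calculated relative to the DMSO vehicle.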

CCOc1ccc2cc(-c3nn(CC4CCN(C)CC4)c4ncnc(N)c34)ccc2c1 [Compound 1294]
IC50 values against BbCDPK1 (in words) [1]: lower nanomolar range
Effect on ultrastructure of tachyzoites (TEM) [2]: formed multinucleated complexes
Plasma levels achieved [3]: up to 5 μM
EC99 (B. besnoiti) ([4]; BKI added at 0 hpi, 3-day proliferation assay, qPCR, Marc-145 cells): 2.38 µM
EC50 ([4]; Besnoitia besnoiti, MARC145, 72 h, read-out: EC50 (B. besnoiti)): 45 nM
Percentage of cytotoxicity compared to DMSO-treated negative control [5]: 5.2%
